# Published values gathered from unrelated publications.
# Each line is one published result; the experiments were not run side by side.
# IGF1R: Insulin-like growth factor 1 receptor (IGF1R, Homo sapiens, UniProt P08069)
# IGF1R phosphorylated: Insulin-like growth factor 1 receptor, phosphorylated (IGF1R, Homo sapiens, UniProt P08069)
SMILES,target,read-out,mode,method,tested at,endpoint,result
Cc1cc(-n2nc(Cc3cc(F)cc(C(F)(F)F)c3)nc2C)ccc1C(N)=O,IGF1R,cell-free assay,,competition with immobilised ligand,1 µM,remaining binding,98%
CN1CC(Oc2cnc(C#N)cc2-c2ccn3nc(NC(=O)C4CC4)cc3c2)C1,IGF1R,enzyme activity,inhibitor,,1 µM,inhibition,9%
CNCc1ccc(-c2cc(-c3nc(-c4ccc(S(=O)(=O)C(C)C)cc4)cnc3N)on2)cc1,IGF1R,enzyme activity,inhibitor,,0.4 µM,inhibition,0%
CNC(=O)c1ccc(Nc2ncc(C(F)(F)F)c(NCc3nccnc3N(C)S(C)(=O)=O)n2)cc1,IGF1R,cell-free assay,,competition with immobilised ligand,0.1 µM,remaining binding,84%
Cc1cc(NC(=O)c2cccc3cc(-c4cccc5[nH]nc(N)c45)ccc23)ccc1F,IGF1R phosphorylated,enzyme activity,inhibitor,,0.1 µM,activity vs control,100%
Cc1c(NC(=O)c2cc(C(N)=O)nc3cc(F)ccc23)c(C(F)(F)F)nn1Cc1ccc(C#N)cc1,IGF1R,cell-free assay,,competition with immobilised ligand,1 µM,remaining binding,100%
Cc1ccc(C(=O)NCc2ccsc2)cc1C#Cc1cn(C(C)C)c2ncnc(N)c12,IGF1R phosphorylated,enzyme activity,inhibitor,,1 µM,activity vs control,136%
Nc1ncnc2occ(-c3ccc(NC(=O)Nc4cc(C(F)(F)F)ccc4F)cc3)c12,IGF1R,cell-free assay,,,20 µM,remaining signal,13%
COc1cc2nccc(Oc3ccc(NC(=O)c4c5n(n(-c6ccc(F)cc6)c4=O)CCCC5)cc3)c2cc1OC,IGF1R,enzyme activity,inhibitor,,0.1 µM,inhibition,16%
CS(=O)(=O)N1CCCC(NC(=O)[C@H](CCC2CCCCC2)NC(=O)c2ccc(CNc3ncnc4c3nnn4-c3ccccc3)cc2)C1 (stereo partly drawn),IGF1R,cell-free assay,,competition with immobilised ligand,0.1 µM,remaining binding,100%
O=C1Nc2ccc(Cl)cc2C1=Cc1cc(Cl)c(O)c(Cl)c1,IGF1R,cell-free assay,,,0.5 µM,remaining signal,98.3%
CCS(=O)(=O)c1cc2cc(C[C@@](O)(CC(C)(C)c3ccc(F)cc3C(N)=O)C(F)(F)F)[nH]c2cn1,IGF1R,cell-free assay,,competition with immobilised ligand,1 µM,remaining binding,100%
COc1cc2ncnc(Nc3ccc(Oc4ccccc4)cc3C)c2cc1OC,IGF1R,enzyme activity,inhibitor,,1 µM,inhibition,1%
N#Cc1ccc(Nc2ccc3[nH]c(=O)[nH]c3c2)c(Cl)c1,IGF1R,cell-free assay,,competition with immobilised ligand,1 µM,remaining binding,99%
CCCS(=O)(=O)Nc1ccc(F)c(C(=O)c2c[nH]c3ncc(-c4ccc(Cl)cc4)cc23)c1F,IGF1R,enzyme activity,inhibitor,,1 µM,inhibition,< 10%
N#CCCc1ccc2c(c1)-c1[nH]c3ccc([N+](=O)[O-])cc3c1CC(=O)N2,IGF1R,cell-free assay,,,0.5 µM,remaining signal,92.2%
O=C(CSc1nc2nccnc2c(=O)n1CCc1ccccc1)Nc1nccs1,IGF1R,enzyme activity,inhibitor,,10 µM,inhibition,12%
CCN(CC)CCNC(=O)c1c(C)[nH]c(/C=C2\C(=O)Nc3ccc(F)cc32)c1C,IGF1R,enzyme activity,inhibitor,,0.3 µM,inhibition,4%
CN(c1ncccc1CNc1nc(Nc2ccc3c(c2)CC(=O)N3)ncc1C(F)(F)F)S(C)(=O)=O,IGF1R,enzyme activity,inhibitor,,1 µM,inhibition,97.6%
CNC(=O)c1cc(Oc2ccc(NC(=O)Nc3ccc(Cl)c(C(F)(F)F)c3)cc2)ccn1,IGF1R,enzyme activity,inhibitor,,0.3 µM,inhibition,-3%
Cc1ccc(C(=O)Nc2ccc(CN3CCN(C)CC3)c(C(F)(F)F)c2)cc1C#Cc1cnc2cccnn12,IGF1R,cell-free assay,,,23.5 nM,remaining signal,84%
